Bioassay records from PubChem.
MBD2 DNA inh: inhibitors of MBD2 binding to methylated DNA, primary screen, biochemical, TR-FRET, DNA-binding domain, human. inhibition, % at 4.4 µM. MBD2 binding to methylated oligonucleotide. hit rate 0.31% among 370,000; in the data active = inhibition above about 13%
TDP2 inh: human TDP2 enzyme inhibitors, primary screen, biochemical, epi absorbance, recombinant enzyme; AID 720702, 2013; inhibition, % at 12.8 µM; hit rate 0.34% among 370,000; T5PNP hydrolysis, p-nitrophenol absorbance 415 nm; Tyrosyl-DNA phosphodiesterase 2 (Homo sapiens), O95551;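 active = inhibition above the mean of all tested compounds plus 3 SD, set per campaign, cut at about 25% in these data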;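 also: 0% = DMSO with enzyme and 100% = buffer with substrate but no TDP2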
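Test system: Human TDP2 enzyme | Reagent: 5 mM T5PNP | Compound dosing: 12.8 µM single point, 1% DMSO | Incubation: Enzyme reaction with compound for 2 h at 37 °C | Technique: p-Nitrophenol epi absorbance | Read-out: % inhibition relative to enzyme-containing and enzyme-free wells | Benchmarks: High control without enzyme, low control DMSO plus TDP2 | Replicates: Singlicate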
LEDGF integ inh: blockers of LEDGF/p75-dependent integrase strand transfer – biochemical, TR-FRET, high throughput, primary screen. inhibition, % at 3.7 µM. AID 743269, 2014. TR-FRET IN-LEDGF/p75 DNA integration, Eu/Cy5. hit rate 0.64% among 370,000;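 active = inhibition above the screen-wide mean plus 3 SD, cut at about 13% in these data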;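 also: signal is the Cy5 over europium emission ratio at 671 and 618 nm; 0% = plate median of compound wells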
CASP6 VEID inh: human caspase-6 inhibitors, primary screen, biochemical, VEID-R110 fluorescence, single point, set 2; P55212; purified caspase-6, Z-VEID-R110 cleavage fluorescence; inhibition, % at 12.5 µM; hit rate 0.53% among 350,000; AID 686996, 2013;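 active = mean inhibition across replicates at least about 35%, with every replicate also reaching that limit, limit read from the data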;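 also: 0% = median of neutral control wells and 100% = no fluorescence left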
UHRF1 MBD2 ctr: UHRF1 methylated DNA binding inhibitors, primary screen, counter-screen for MBD2 inhibitor project, biochemical, TR-FRET, human UHRF1, single concentration; E3 ubiquitin-protein ligase UHRF1 (Homo sapiens), Q96T88; UHRF1 binding to methylated oligo; hit rate 0.75% among 370,000; AID 687016, 2013; inhibition, % at 4.4 µM; in the data active = inhibition above about 21%;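 also: UHRF1 SRA domain binding a hemimethylated CpG hairpin DNA probe; 0% = median of test compound wells and 100% = reference inhibitor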
NSD2 HMT inh: NSD2 histone methyltransferase inhibitors, primary screen, biochemical, AlphaScreen, single concentration, set 2 | Histone-lysine N-methyltransferase NSD2 (Homo sapiens), O96028 | NSD2 peptide methylation, 120 min | inhibition, % at 12.5 µM | hit rate 0.54% among 310,000 | AID 743445, 2014; in the data active = inhibition above about 50%
TDP2 inh conf: human TDP2 enzyme inhibitors, retest, confirmation, biochemical, epi absorbance, recombinant enzyme. inhibition, % at 12.8 µM. shares compounds with TDP2 inh. hit rate 22% among 1,100. AID 743263, 2014. absorbance read-out; in the data active = inhibition above about 25%;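 also: 0% = vehicle with enzyme and 100% = no enzyme buffer only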
* hit, by the source's call; . = no result shown. In the library only some 1.9% were active in any assay of this set; here they are far more common.

SMILES	MBD2 DNA inh	TDP2 inh	LEDGF integ inh	CASP6 VEID inh	UHRF1 MBD2 ctr	NSD2 HMT inh	TDP2 inh conf
CCOc1ccc(NC2=CC(=O)C(=O)c3ccccc32)cc1	-25.8	32.3*	22.9*	0.9	-8.0	18.1	39.6*
COc1ccc(NC(=O)Nc2ccc3c(c2)C(=O)N([C@@H](C)CO)C[C@@H](C)[C@H](CN(C)Cc2ccc(Cl)c(Cl)c2)OCCCC[C@@H](C)O3)cc1	.	.	.	-0.6	.	.	.
O=C(NCC(F)(F)F)[C@@H]1[C@@H](CO)[C@@H]2Cn3c(cccc3=O)[C@@H]2N1CCC(F)(F)F	.	.	.	1.2	.	.	.
COc1ccc(S(=O)(=O)N(C)C[C@@H]2Oc3ccc(NC(=O)Nc4ccc(C(F)(F)F)cc4)cc3CC(=O)N([C@H](C)CO)C[C@@H]2C)cc1	.	.	.	0.0	.	.	.
O=C(NCc1ccc(F)cc1)C1CC(=O)N(Cc2ccco2)C1 (configuration not stated)	-8.0	25.2*	1.6	-0.4	-2.6	.	-5.7
Cc1cccc(C(=O)NC2C(=O)NNC2c2ccc(Cl)cc2)c1 (configuration not stated)	-7.5	30.4*	6.2	7.0	-6.5	3.4	10.5
Cc1[nH]c2ccccc2c1C(=O)CN1C(=O)C(=O)N(C2CCCC2)C1=O	-3.9	26.5*	1.4	-1.3	0.7	1.9	4.0
CN1CCN(CC(=O)Nc2nc3ccccc3s2)CC1	-1.4	25.1*	0.0	2.6	2.0	1.2	3.0
CC=Cc1ccc2n(c1=O)C[C@@H]1[C@@H](CO)[C@H](C(=O)NC3CCCC3)[C@H]2N1Cc1ccncc1 (mixture of isomers)	.	.	.	-4.3	.	.	.
CC(=O)Nc1ccc(CN2CCCN(C)CC2)cc1	2.4	27.3*	0.5	-8.8	-1.4	.	-2.0
CC(NC(=O)C(C)N1CCN(Cc2ccccc2)CC1)c1ccccc1 (configuration not stated)	-4.7	24.5*	0.7	-1.4	0.6	-0.8	-3.2
COc1ccc(C2C(C#N)=C(N)Oc3c2c(-c2ccccc2)nn3-c2ccccc2)c(OC)c1OC (configuration not stated)	-8.2	68.4*	11.7	.	3.5	1.0	6.8
COC(=O)COc1cccc(-n2cnnn2)c1	-8.4	3.6	-1.8	.	-2.9	.	.
CCNCc1ccccc1OCc1ccccc1	1.2	6.5	0.4	-1.6	1.0	46.3	.
COc1ccccc1CNC(=O)CCn1c(=O)oc2ccccc21	1.2	3.8	-2.5	-2.0	0.8	.	.
O=C1/C(=N\S(=O)(=O)c2cccs2)C([n+]2ccc(CCCc3ccccc3)cc2)=C([O-])c2ccccc21	-7.9	-3.1	-1.4	3.9	1.0	0.7	.
COc1ccc(S(=O)(=O)N(C)C[C@H]2OCCCC[C@@H](C)Oc3ccc(N(C)C)cc3C(=O)N([C@@H](C)CO)C[C@H]2C)cc1	.	.	.	-3.1	.	.	.
CN1CCN(S(=O)(=O)c2ccc(NC(=O)c3ccccc3Cl)cc2)CC1	-3.7	0.4	2.0	0.0	0.7	-0.3	.
CCN1CCN(CC(=O)Nc2nc3ccccc3s2)CC1	3.4	18.2	3.6	-3.3	0.8	1.2	.
COc1ccc(NC(=O)Nc2ccc3c(c2)C(=O)N([C@H](C)CO)C[C@@H](C)[C@@H](CN(C)C(=O)C2CCCCC2)OCCCC[C@@H](C)O3)cc1	.	.	.	-17.4	.	.	.
CO[C@@H]1CN(C)C(=O)c2ccc(NC(=O)NC(C)C)cc2OC[C@H](C)N(C(=O)NC(C)C)C[C@H]1C	.	.	.	-3.1	.	.	.
CC(C)COC(=O)N(C)C[C@H]1OCc2ccccc2-c2c(n(C)c3ccccc23)C(=O)N([C@@H](C)CO)C[C@H]1C	.	.	.	0.8	.	.	.
CCCC(=O)N1C[C@H]2[C@@H](c3ccccc31)[C@H](CO)N2C(=O)Nc1ccccc1	.	.	.	-2.1	.	.	.
